Assay results from the array DNA melting data of Ke et al. (doi:10.1101/2024.01.08.574731).

Legend:
[1] = melting temperature; fluorescence melt of hairpins on a sequencing array, two-state fit, raised by 9.35 °C to match UV melts; conditions: sodium 0.088 M
How it was run: (§1)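 Melting temperature and folding enthalpy were derived from bootstrapped two-state fits. The fitted temperatures were raised by 9.35 °C to agree with UV melts, and four replicates were combined by inverse variance. The underlying data were Cy3 fluorescence images of library hairpins, with annealed Cy3 and quencher oligos, on a sequenced MiSeq flow cell in 50 mM Na-HEPES pH 8.0, 25 mM NaCl, taken in 2.5 °C steps up to 60 °C, normalised to pre-quench Cy3 and to control constructs.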

[2] = folding enthalpy; higher = less favourable; fluorescence melt of hairpins on a sequencing array, two-state fit; conditions: sodium 0.088 M
How it was run: as §1

| Sequence | Tm [1] [°C] | folding enthalpy [2] [kcal/mol] |
| --- | --- | --- |
| GAGTTGCGAAAGCAGCTC (((.(((....))).))) | 62.1 | -32.4 |
| GTGGGACGAAAGTCCAC (((.(((....)))))) | 55.9 | -13.2 |
| GATCTCCTAGGAGATC ((((((....)))))) | 57.8 | -36 |
| GATCCTCAAAGGATC ((((((...)))))) | 50.6 | -32.1 |
| GTGCTCACGAAAGTGCAC (((..(((....)))))) | 48.3 | -19.9 |
| GTAAGGGGAAACTCTTAC (((((.(....).))))) | 37.6 | -34.4 |
| GCAAGGGGAAACTCTTGC (((((.(....).))))) | 50.1 | -45.3 |
| GGCGGTACGAAAGTAGCC (((..(((....)))))) | 50.7 | -18.8 |
| GGCGACGAAAGTCGAGCC ((((((....)))..))) | 55.8 | -15.9 |
| GACGCCGGAAACGGTGTC (((.(((....))).))) | 63.9 | -45.9 |
| GGATACGGAAACGCATCC ((((.((....)).)))) | 45.5 | -29.1 |
| GACCGAGAAATCGGTC ((((((....)))))) | 59.6 | -34.4 |
| CGACCGGAAACGGCCTCG ((((((....)))..))) | 30.2 | -11.9 |
| GCGTGCAGACGC ((((....)))) | 62.5 | -20.4 |
| GGTCGCGAAAGCGTAACC ((((((....)))..))) | 47.2 | -15 |
| GCTCTGCGAAAGCTGGGC ((.(.((....)).).)) | 54.3 | -21.4 |
| CGCGCGGAAACGCCGGCG ((((((....)))..))) | 54.3 | -22.2 |
| GTTACCGAAAGGTTCAAC ((((((....)))..))) | 25 | -8.36 |
| GTGTTGAAAAACAC (((((....))))) | 49.9 | -26.3 |
| GCCGGGCGAAAGCTCCGC ((.(.((....)).).)) | 45.2 | -13.1 |
| GATCTGTTTCCAGATC ((((((....)))))) | 49.3 | -34.9 |
| GATCCTTCCGAGGATC ((((((....)))))) | 53.1 | -43.5 |
| GCTAAGCGAAAGCTCAGC (((.(((....))).))) | 48 | -31.6 |

| Sequence | Tm [1] [°C] | folding enthalpy [2] [kcal/mol] |
| --- | --- | --- |
| GCCGCCGCGAAAGCGGGC (((..(((....)))))) | 64 | -5.71 |
| CGAACGGAAACGTTATCG ((((((....)))..))) | 28.8 | -14.6 |
| GAAGACGGAAACGTCCTC ((.((((....)))).)) | 35.9 | -11.9 |
| GCCCAACGAAAGTTAGGC (((.(((....))).))) | 48.7 | -34.3 |
| GCCTCGGGAAACCGAAGC ((.((((....)))).)) | 44.6 | -23.9 |
| GCGAGCGGAAACGCCCAC (.(.(((....))).).) | 34.2 | -8.67 |
| GATCATCATTATGATC ((((((....)))))) | 46.8 | -34.6 |
| GTACATCCGAAAGGATAC (((..(((....)))))) | 29.6 | -12.1 |
| GCGCCGCGAAAGCTCCGC (((..((....))..))) | 44.9 | -16.8 |
| GCTATGCGAAAGCTTAGC ((((.((....)).)))) | 60.8 | -28.9 |
| GTGGTTACGAAAGTACAC (((..(((....)))))) | 35.5 | -20.7 |
| GGCTCCGGAAACAGAGCC (((((.(....).))))) | 50.5 | -34 |
| GCCAACGAAAGTTCAGGC ((((((....)))..))) | 40.7 | -28.2 |
| GCAAACGAAAGTTTTTGC ((((((....)))..))) | 35.2 | -16.1 |
| GCACCAGGAAACTGGTAC (.(((((....))))).) | 39.6 | -16.7 |
| GCCGGAGGAAACTCTGGC (((.(((....))).))) | 54.8 | -34.6 |
| GCGGTCGGAAACGGTCGC (((..((....))..))) | 52.2 | -25.1 |
| GATCAGCAACTGATC ((((((...)))))) | 45.6 | -33.8 |
| GCAAGTGGAAACACTTAC (.(((((....))))).) | 34.6 | -18.7 |
| GGACTGCGAAAGCACTCC (((.(((....))).))) | 38.9 | -8.91 |
| GCGACCGGAAACAGCCGC (((.(.(....).).))) | 32.5 | -21.1 |
| GCATGCGAAAGCACCTGC ((((((....)))..))) | 33 | -10.9 |
| GCTTGTGGAAACACAAAC (.(((((....))))).) | 36.3 | -13.8 |

| Sequence | Tm [1] [°C] | folding enthalpy [2] [kcal/mol] |
| --- | --- | --- |
| CGGTAACGGAAACGTCCG (((..(((....)))))) | 37.9 | -24.6 |
| GATCCAGGAAACTGGGTC ((.((((....)))).)) | 49.9 | -29.9 |
| GAGCACGCGAAAGCGCTC (((..(((....)))))) | 47.6 | -12.8 |
| GTCCGTCGAAAGACGAC (((.(((....)))))) | 50.6 | -13.4 |
| GGTCCCGAAAGGGTACC ((((((....))).))) | 55.5 | -23.4 |
| GATCTAGGGTTAGATC ((((((....)))))) | 37.4 | -28.4 |
| GTAAGCCGAAAGGCCTAC (((.(((....))).))) | 39.4 | -13.7 |
| GATCTAAAAGTAGATC ((((((....)))))) | 29.6 | -17.5 |
| ATTGCGAAAGCAAT (((((....))))) | 57.6 | -17.5 |
| GTCAAGTCGAAAGACGAC (((..(((....)))))) | 41.9 | -15.4 |
| GCAAACGAAAGTTGCTGC ((((((....)))..))) | 54.1 | -22.2 |
| GGTTGCGGAAACACAACC (((((.(....).))))) | 48.4 | -40 |
| GATCAATGTATTGATC ((((((....)))))) | 51 | -41.1 |
| GCTGTGTCGAAAGACAGC (((..(((....)))))) | 48.9 | -17.3 |
| GAAGCAGGAAACTACTTC ((((.((....)).)))) | 31.7 | -19 |
| GTAGACGAAAGTCTTTAC ((((((....)))..))) | 29.3 | -10.4 |
| CGAAGCGGAAACGCCTCG (((.(((....))).))) | 47.3 | -23.8 |
| GATCTAACATTAGATC ((((((....)))))) | 39.6 | -22.6 |
| GATCTATGGCTAGATC ((((((....)))))) | 37.6 | -30.1 |
| GTGCTAGGAAACCAGCAC (((((.(....).))))) | 49.9 | -37 |
| GTCTCTGGAAACAGGGAC (((.(((....))).))) | 48.9 | -27.4 |
| GGCCCCGAAAGGGCGGCC ((((((....)))..))) | 64.7 | -16.9 |
| GTTTCCGAAAGGAGCAAC ((((((....)))..))) | 26.8 | -11.8 |

| Sequence | Tm [1] [°C] | folding enthalpy [2] [kcal/mol] |
| --- | --- | --- |
| GCCGCAGGAAACCGCAGC ((.((.(....).)).)) | 31.2 | -9.87 |
| GCAAATGGAAACATTTAC (.(((((....))))).) | 28.1 | -13.5 |
| GAGGTAGGAAACTACTTC ((.((((....)))).)) | 32.5 | -30.1 |
| GATCTACAATTAGATC ((((((....)))))) | 35.6 | -21.3 |
| GATCGGGACCCGATC ((((((...)))))) | 56.9 | -41.2 |
| GCCGTGCGAAAGCTCCGC ((.(.((....)).).)) | 40.4 | -11.2 |
| ACTACGAAAGTAGT (((((....))))) | 50.9 | -18.7 |
| GGTATCGAAAGATGTACC ((((((....)))..))) | 32.5 | -23.2 |
| GCCAGCGCGAAAGCGGGC (((..(((....)))))) | 61.2 | -16.1 |
| GCGAAGCGAAAGCTAAGC ((..(((....)))..)) | 54.4 | -16.5 |
| GAGAGTGGAAACACTCTC (((((((....))))))) | 61.5 | -41.2 |
| GCGGGATCCCGC ((((....)))) | 59.3 | -41.9 |
| GCATTGGGAAACCAATGC (((((((....))))))) | 65.8 | -44.9 |
| GCCGTGCCGAAAGGCGGC (((..(((....)))))) | 66.8 | -13.9 |
| GTGCGTACGAAAGTACAC (((..(((....)))))) | 54.1 | -10.5 |
| GCAATCCCGAAAGGGTGC (((..(((....)))))) | 46.6 | -19.1 |
| GATCTTCATCAAGATC ((((((....)))))) | 40.3 | -29.9 |
| GATCGATTAGTCGATC ((((((....)))))) | 53.2 | -54.5 |
| GATAAGCGAAAGCTAATC (((.(((....))).))) | 41.5 | -16.8 |
| GCGGAGCGAAAGCTTTGC ((..(((....)))..)) | 45.5 | -14.3 |
| GCTGAGCGAAAGCACGGC ((.(.((....)).).)) | 56.8 | -21.5 |
| GATCGAACATTCGATC ((((((....)))))) | 50.7 | -38.5 |
| GCGAAGGTCGC ((((...)))) | 49.9 | -15.3 |
